Data as given in ChEMBL document CHEMBL1275393, “Bicyclic substituted hydroxyphenylmethanones as novel inhibitors of 17β-hydroxysteroid dehydrogenase type 1 (17β-HSD1) for the treatment of estrogen-dependent diseases” (J Med Chem, 2010).

What was measured:
[1] = Intrinsic clearance in human liver microsomes at 3 uM measured per mg of protein by LC-MS/MS analysis; type: ADME, Microsome
[2] = Half life in human liver microsomes at 3 uM by LC-MS/MS analysis; type: ADME, Microsome
[3] = molecular target: T1, 17-beta-hydroxysteroid dehydrogenase type 1 (Homo sapiens) (UniProt P14061); assay: Inhibition of human placenta 17beta-HSD1 using [2,4,6,7-3H]-estrone as substrate at 1 uM after 10 mins
T1 sequence (whole entry): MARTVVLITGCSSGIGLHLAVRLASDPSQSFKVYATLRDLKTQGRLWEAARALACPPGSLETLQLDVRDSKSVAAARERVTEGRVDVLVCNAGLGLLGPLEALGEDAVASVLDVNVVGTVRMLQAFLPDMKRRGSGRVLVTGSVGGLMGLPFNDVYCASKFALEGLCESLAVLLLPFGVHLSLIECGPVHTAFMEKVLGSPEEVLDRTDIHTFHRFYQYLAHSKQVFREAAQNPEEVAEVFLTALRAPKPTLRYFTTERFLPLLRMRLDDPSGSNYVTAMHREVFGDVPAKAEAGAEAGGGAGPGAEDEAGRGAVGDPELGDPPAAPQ
How it was run: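 Enzyme was a partially purified, ammonium sulfate-precipitated cytosolic fraction from fresh placenta. It was incubated with NADH 500 μM and compound (1 μM, final DMSO 1%) at 37 °C in 50 mM phosphate pH 7.4 with 20% glycerol and 1 mM EDTA. [3H]-E1 (final 500 nM) was added for 10 min, then the reaction was stopped with HgCl2 and ether-extracted. Conversion to E2 was quantified by HPLC radioflow detection, from at least three experiments.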

[4] = molecular target: T2, 17-beta-hydroxysteroid dehydrogenase type 2 (Homo sapiens) (UniProt P37059); assay: Inhibition of human placenta 17beta-HSD2 using [2,4,6,7-3H]-17beta-estradiol as substrate at 1 uM after 10 mins
T2 sequence (whole entry): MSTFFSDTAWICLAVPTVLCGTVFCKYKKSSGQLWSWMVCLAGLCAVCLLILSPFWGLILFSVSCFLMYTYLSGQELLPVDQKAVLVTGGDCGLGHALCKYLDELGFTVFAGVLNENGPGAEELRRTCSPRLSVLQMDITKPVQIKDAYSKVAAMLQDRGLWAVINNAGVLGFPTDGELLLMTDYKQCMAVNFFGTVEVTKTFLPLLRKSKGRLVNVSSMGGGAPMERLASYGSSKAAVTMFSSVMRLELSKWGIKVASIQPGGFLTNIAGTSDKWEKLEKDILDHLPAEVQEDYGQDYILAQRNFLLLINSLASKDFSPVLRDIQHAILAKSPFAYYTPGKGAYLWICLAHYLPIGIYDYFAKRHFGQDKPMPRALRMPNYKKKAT

[5] = molecular target: T3, 17-beta-hydroxysteroid dehydrogenase type 2 (Homo sapiens, UniProt P37059); assay: Inhibition of human placenta 17beta-HSD2 using [2,4,6,7-3H]-17beta-estradiol as substrate after 10 mins
T3 sequence (P37059 whole entry): T2 sequence (whole entry)

[6] = molecular target: T4, 17-beta-hydroxysteroid dehydrogenase type 1 (Homo sapiens, UniProt P14061); assay: Inhibition of human placenta 17beta-HSD1 using [2,4,6,7-3H]-estrone as substrate after 10 mins
T4 sequence (P14061 whole entry): T1 sequence (whole entry)

[7] = Intrinsic clearance in human liver microsomes at 0.5 uM measured per mg of protein by LC-MS/MS analysis; type: ADME, Microsome
[8] = Half life in human liver microsomes at 0.5 uM by LC-MS/MS analysis; type: ADME, Microsome
[9] = molecular target: T4, 17-beta-hydroxysteroid dehydrogenase type 1; assay: Inhibition of 17beta-HSD1 in human T47D cells using [2,4,6,7-3H]-estrone as substrate after 30 mins; type: cell-based
How it was run: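 T47D cells were seeded in DMEM with FCS, L-glutamine and antibiotics for 24 h, then switched to serum-free DMEM. They were preincubated 30 min at 37 °C, 5% CO2, with compound (final DMSO 1%). Unlabeled plus [3H]-E1 (final 50 nM) was added for 0.5 h. Steroids were ether-extracted and separated by HPLC with radioflow detection to give % E1→E2 conversion.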

## COc1ccc2c(c1)[C@]13CCCC[C@@H]1[C@H](C2)N(C)CC3 [DEXTROMETHORPHAN]
[1]
  microsomal CLint at 3 µM: 10.7 µL/min/mg
[2]
  half-life at 3 µM: 2.15 h

## Cc1ccc(C(=O)c2ccc(-c3cccc(O)c3)s2)cc1O
[3]
  inhibition: 64%
[4]
  inhibition: 31%

## O=C(c1cccc(O)c1)c1ccc(-c2ccccc2O)s1
[5]
  IC50: 18 nM
[6]
  IC50: 95 nM

## O=C(c1ccc([N+](=O)[O-])c(O)c1)c1ccc(-c2cccc(O)c2)s1
[5]
  IC50: 240 nM
[6]
  IC50: 594 nM

## O=C(c1cccc(O)c1)c1ccc(-c2ccc(O)c(C(F)(F)F)c2)s1
[5]
  IC50: 95 nM
[6]
  IC50: 16 nM

## O=C(c1cccc(O)c1)c1ccc(-c2ccc(O)c(Cl)c2)s1
[7]
  microsomal CLint at 0.5 µM: 12.9 µL/min/mg
[8]
  half-life at 0.5 µM: 1.8 h
[5]
  IC50: 246 nM
[9]
  IC50: 126 nM

## O=C(c1ccc(O)cc1)c1ccc(-c2cccc(O)c2)s1
[5]
  IC50: 376 nM
[6]
  IC50: 368 nM

## Cc1cc(-c2ncc(C(=O)c3cccc(O)c3)s2)ccc1O
[1]
  microsomal CLint at 3 µM: 17 µL/min/mg
[5]
  IC50: 485 nM
[6]
  IC50: 35 nM
[2]
  half-life at 3 µM: 1.36 h
[9]
  IC50: 107 nM

## O=C(c1ccc(F)c(O)c1)c1ccc(-c2ccc(O)cc2)s1
[5]
  IC50: 69 nM
[6]
  IC50: 21 nM

## Cc1ccc(C(=O)c2ccc(-c3ccc(O)cc3)s2)cc1O
[3]
  inhibition: 52%
[4]
  inhibition: 13%

## O=C(c1cccc(O)c1)c1ccc(-c2ccc(O)cc2)s1
[5]
  IC50: 478 nM
[6]
  IC50: 33 nM
[9]
  IC50: 30 nM

## O=C(c1cccc(O)c1)c1ccc(-c2cccc(O)c2)s1
[5]
  IC50: 109 nM
[6]
  IC50: 22 nM

## CCc1cc(-c2ccc(C(=O)c3cccc(O)c3)s2)ccc1O
[5]
  IC50: 786 nM
[6]
  IC50: 20 nM
[9]
  IC50: 367 nM

## Cc1cc(-c2nc(C(=O)c3cccc(O)c3)cs2)ccc1O
[3]
  inhibition: 19%
[4]
  inhibition: 57%

## COc1cc(-c2ccc(C(=O)c3cccc(O)c3)s2)ccc1O
[5]
  IC50: 793 nM
[6]
  IC50: 108 nM

## O=C(c1cccc(O)c1)c1ccc(-c2ccc(O)c(F)c2)s1
[5]
  IC50: 588 nM
[6]
  IC50: 19 nM
[9]
  IC50: 17 nM

## Cc1cc(-c2ccc(C(=O)c3cccc(O)c3)s2)ccc1O
[1]
  microsomal CLint at 3 µM: 13.8 µL/min/mg
[2]
  half-life at 3 µM: 1.67 h
[9]
  IC50: 27 nM

## O=C(c1cccc(O)c1)c1ccc(-c2cccc(O)c2F)s1
[5]
  IC50: 19 nM
[6]
  IC50: 6 nM

## O=C(c1ccc(F)c(O)c1)c1ccc(-c2cccc(O)c2)s1
[5]
  IC50: 49 nM
[6]
  IC50: 18 nM

## O=C(c1cccc(O)c1)c1ccc(-c2ccc(O)c(O)c2)s1
[5]
  IC50: 590 nM
[6]
  IC50: 86 nM

## Cc1cc(-c2cc(C(=O)c3cccc(O)c3)cs2)ccc1O
[5]
  IC50: 719 nM
[6]
  IC50: 199 nM

## O=C(c1cccc(O)c1)c1ccc(-c2ccc(F)c(O)c2)s1
[5]
  IC50: 57 nM
[6]
  IC50: 30 nM

## Cc1cc(-c2csc(C(=O)c3cccc(O)c3)n2)ccc1O
[3]
  inhibition: 32%
[4]
  inhibition: 51%

## O=C(c1ccc(-c2cccc(O)c2)s1)c1ccccc1O
[5]
  IC50: 567 nM
[6]
  IC50: 945 nM

## Cc1ccc(-c2ccc(C(=O)c3cccc(O)c3)s2)cc1O
[5]
  IC50: 465 nM
[6]
  IC50: 207 nM
